# HSF1 activator: increases HSF-1 driven luciferase reporter signal | activation, % at 9 µM | 300,000 compounds, 1.7% hits | NIH3T3-HGL HSF-1 luciferase reporter, MG132, 8 h; 100% = twice DMSO control signal;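 active = mean replicate activation of at least 50% with a set share of replicates each reaching 50%; inconclusive = only one of those two conditions met; inactive = mean below 50% and too few replicates reaching it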;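 note: 0% = median of the neutral control wells and 100% = twice that signal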
# HSV augment: HSV replication enhancement | 220,000 compounds, 0.005% hits | AID 1956 | maximum fold increase | HSV replication augmentation in cells, fold increase; in the data active = maximum fold increase above about 1.5; inconclusive = no clear call, values can overlap the other calls; tested in PC3 cells
# Hsp70 activator: transcriptional activators of Hsp70; HeLa Hsp70 promoter luciferase reporter, luminescence; scaled: vehicle 0, proteasome-inhibitor control 100%; activation, % at 10 µM; 200,000 compounds, 0.04% hits; AID 1203;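 active = activation above the mean across all tested compounds plus 3 SD, cutoff set per campaign, cut at about 5.5% in these data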;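 note: 100% = MG132 at 30 µM as the positive control and 0% = DMSO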
# Rad51 HR inh: blocks human Rad51 in homologous recombination; hRad51 DNA strand exchange, fluorescence dequenching; inhibition, % at 10 µM; 200,000 compounds, 0.085% hits;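 active = inhibition above 40% at the single screening dose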;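 note: 0% = DMSO control wells and 100% = blanks with heterologous ssDNA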
#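 Test system: preformed human Rad51 ssDNA filaments; also added: Donor/quencher-labelled 47-bp dsDNA substrate; doses: 10 µM final, single point; times: 37 °C 15-min filament assembly, 30-min compound preincubation, 15-min exchange; detection: FRET fluorescence dequenching, excitation 485 nm, emission 520 nm; read-out basis: Fluorescence-based percent inhibition, control- and blank-normalised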
# Mdm2 ligase inh: inhibitors of human Mdm2 E3 ubiquitin ligase | Q00987 | signal enhancement, % at 5 µM | cell-based MDM2 ubiquitination luciferase reporter, 2 h; 0 = plate control, 100 = twice control, blank-subtracted | AID 1230 | 210,000 compounds, 0.11% hits;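 active = signal enhancement of 30% or more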;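 note: luminescence tracks abundance of the self-degrading MDM2-luciferase fusion protein; higher signal means inhibition of MDM2 E3 ligase activity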
# Target sequence (Q00987 whole entry, looked up, the tested form may be a part): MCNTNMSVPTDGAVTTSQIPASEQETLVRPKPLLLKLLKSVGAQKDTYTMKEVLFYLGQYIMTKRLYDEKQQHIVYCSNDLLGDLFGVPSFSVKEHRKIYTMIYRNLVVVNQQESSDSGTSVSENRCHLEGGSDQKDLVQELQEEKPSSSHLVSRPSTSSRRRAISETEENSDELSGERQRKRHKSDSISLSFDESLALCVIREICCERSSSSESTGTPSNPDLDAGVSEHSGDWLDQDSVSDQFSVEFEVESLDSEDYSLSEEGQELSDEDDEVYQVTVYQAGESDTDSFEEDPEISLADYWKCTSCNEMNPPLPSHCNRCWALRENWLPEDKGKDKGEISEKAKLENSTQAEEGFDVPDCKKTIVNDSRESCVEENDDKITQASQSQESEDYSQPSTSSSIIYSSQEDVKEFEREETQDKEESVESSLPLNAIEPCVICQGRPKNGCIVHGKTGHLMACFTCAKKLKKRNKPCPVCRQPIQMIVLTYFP
#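 Assay system: stable mammalian line carrying autodegrading MDM2–luciferase fusion reporter; Input: 2000 cells in each well; Compound dosing: single-point 5 µM; Schedule: 2 h compound exposure at 37 °C; Signal: SteadyLite luciferase luminescence after 15 min room-temperature reagent incubation; Evaluation: % luminescence enhancement versus blank-corrected plate control mean; Benchmarks: plate controls and plate blanks.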
# HSF1 inhib: HSF1 inhibition; 300,000 compounds, 0.77% hits; activity change, negative = inhibition, % at 7.5 µM (by protocol); AID 2098; NIH3T3-HGL HSE-luciferase, MG132-induced, luminescence 8 h; stronger effect = lower value;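 active = more than half of replicate wells show activity change below -50%, luminescence cut by over half; inconclusive = some wells, but at most half, below -50%; inactive = no replicate well below -50%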;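 note: luciferase reports HSF-1 transcriptional activity via heat shock element; 0% = median of DMSO wells and -100% = zero luminescence signal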
# Active calls of the source: *; i = inactive; ? = inconclusive; . = no result given. The list is not random: actives were taken first. Their share in the collection is about 2.6%.
SMILES,HSF1 activator,HSV augment,Hsp70 activator,Rad51 HR inh,Mdm2 ligase inh,HSF1 inhib
Cc1ccc(C(=O)N/C(=C\c2ccc(-c3ccc(Br)cc3)o2)C(=O)NCCCN(C)C)cc1,-98,i,0,-255,-17,-97*
CCCn1cc(S(=O)(=O)c2ccc(C)cc2)c(=O)c2cc(OC)c(OC)cc21,7,.,.,.,.,6
Cc1ccc(S(=O)(=O)N2CCN(C(=O)c3cc(=O)c4ccccc4o3)CC2)cc1,-4,i,0,4,-5,4
COc1c(N2CCN(C(=S)Nc3ccc(F)cc3)C(C)C2)c(F)cc2c(=O)c(C(=O)O)cn(C3CC3)c12 (configuration not stated),-8,i,0,3,0,-3
Cc1ccc(NC(=O)C2CC(=O)OC23CCOC(C)(C)C3)cc1 (configuration not stated),21,i,0,-7,-2,9
Cn1ncc([N+](=O)[O-])c1C(=O)Nc1ccc(-c2nc3ccccc3o2)cc1,56*,i,0,-28,-10,19
COc1ccc(CNC(=O)N2CCc3ccccc3C2)cc1,16,.,.,.,.,7
CC1=CCC2C(=O)N(c3ccc(C)c(Br)c3)C(=O)C2C1 (configuration not stated),-81,i,0,2,0,-76*
Cc1ccc(NC(=O)c2ccc3nc[nH]c3c2)c(O)c1,66*,i,0,-8,-1,18
CCN(C(=O)CSc1ncccc1C(=O)Oc1cccc([N+](=O)[O-])c1)c1cccc(C)c1,60*,i,-1,-4,-10,29
COc1cc(OC)c(-c2nc3ccccc3s2)cc1OC,-10,i,0,0,0,-2
COc1ccc(C(=O)COC(=O)C2CCN(S(=O)(=O)c3cccc4cccnc34)CC2)cc1,-7,i,0,.,-8,-3
CCCc1cc(=O)n2[nH]c(-c3ccc(Cl)cc3)cc2n1,64*,.,.,.,.,20
CC(C)N1CC(C(=O)Nc2cccc([N+](=O)[O-])c2)CC1=O (configuration not stated),26,.,.,.,.,0
Cc1ccc(O)c(-c2cc(C(F)(F)C(F)F)[nH]n2)c1,80*,i,0,-4,-11,50
CCOC(=O)c1c(COc2ccccc2)oc2ccc(O)cc12,105*,i,0,2,2,74
Nc1nc(N)c(C=Nc2ccc(Br)cc2)c(Nc2ccc(Br)cc2)n1,67*,i,.,8,-15,38
O=C(C1CCC(CNS(=O)(=O)c2cccc3cccnc23)CC1)N1CCCC1 (configuration not stated),-89,i,0,4,-6,-86*
Cc1cc(/C=C2\SC(=S)NC2=O)c(C)n1-c1cccc(O)c1,37,i,.,-106,-23,12
CCCCC(NC(=O)COc1cc2c(c3oc(=O)cc(C)c13)CCC(C)(C)O2)C(=O)O (configuration not stated),38,.,.,.,.,8
O=C(O)CN1C(=O)NC2(CCc3ccccc32)C1=O (configuration not stated),6,.,.,.,.,1
Cc1nc2c(ccc3nc(NC(=O)C(c4ccccc4)c4ccccc4)sc32)s1,-6,i,0,0,.,-4
O=C(Nc1ccc(C(=O)NCCCN2CCN(c3ccccc3)CC2)cc1)C1=CSCCO1,7,.,.,.,.,5
O=C(Nc1cccc2c1CCCC2)c1cc([N+](=O)[O-])ccc1Cl,55*,i,0,8,-7,31
Cc1cccnc1NC(=O)CN1C(=O)c2ccccc2S1(=O)=O,-8,.,.,.,.,-11
SMILES,HSF1 activator,HSV augment,Hsp70 activator,Rad51 HR inh,Mdm2 ligase inh,HSF1 inhib
CCC(C)c1ccc(O)c(NC(=S)NC(=O)c2cccnc2)c1 (configuration not stated),72*,i,0,.,.,54
CCOc1ccccc1N1CCN(CC(=O)NC(C)c2ccccc2)CC1 (configuration not stated),-67,.,.,.,.,-61*
CCn1c(O)c(/C=C2\C=Nc3ccccc32)sc1=Nc1ccc(C)cc1,20,i,0,3,-18,7
CC(C)N(C(C)C)S(=O)(=O)c1ccc(N2CCc3ccccc3C2)nc1,130*,.,.,.,.,67
Cn1c(=O)oc2cc(S(=O)(=O)N3CCCC3)ccc21,-11,i,0,2,-4,-9
COc1cccc(N2CCN(C(=S)Nc3ccc(F)cc3)CC2)c1,-2,.,.,.,.,-3
CSc1nsc(SCC(=O)Nc2ccc3c(c2)OCCO3)n1,55*,i,0,0,1,24
CCn1c(SCC(=O)c2ccc(Cl)cc2)nnc1-c1ccoc1C,75*,i,0,5,-22,40
Cc1ccc(C(=O)Nc2sc3c(c2C(=O)O)CCCCC3)o1,19,i,0,-6,-44,20
CCC(=O)Nc1ccc2nc(C3CC3)n(Cc3ccc(C(C)(C)C)cc3)c(=O)c2c1,-64,i,.,-2,.,-59*
Cc1ccc(C)c(N(C(=O)c2csnn2)C(C(=O)NC2CCCC2)c2ccncc2)c1 (configuration not stated),9,.,.,.,.,-3
CC(=O)Nc1ccc(/C=N/Nc2nc3ccccc3[nH]2)cc1,128*,i,0,-1,-12,88
O=C(NCCCN1CCC(Cc2ccccc2)CC1)C1CCC(=O)N1C1CCCC1 (configuration not stated),2,i,0,4,-4,1
Cc1ncc(CN2CCCC(CCC(=O)NCc3ccc(F)c(F)c3)C2)s1 (configuration not stated),2,i,0,1,5,2
Cc1cc(C)nc(/N=C(\NC(=O)C(C)(C)C)Nc2ccccc2)n1,-5,i,.,8,-10,-6
COc1ccccc1-n1nnnc1SCC(=O)NCC1CCCO1 (configuration not stated),8,.,.,.,.,-3
CC1CN2C(c3ccc([N+](=O)[O-])cc3)=CSC2=N1 (configuration not stated),7,.,.,.,.,0
C=CCn1c(O)c(N=NC(=S)Nc2ccc(OC)c(Cl)c2)c2ccccc21,55*,i,0,.,-4,7
CCOc1ccc(C)cc1S(=O)(=O)NC1CCCCC1,61*,i,0,-2,-1,22
Cc1cc(C(=O)NCc2ccc(Cl)cc2)n(-c2ccccc2)n1,-77,i,.,.,-7,-68*
O=C(C1=C[C@H](c2ccc(Br)cc2)C[C@H](OCCCCO)O1)N1CCN(Cc2ccc3c(c2)OCO3)CC1,-62,i,0,-2,.,-54*
O=C1c2cccc3cccc(c23)C(=O)N1CCN1CCN(CC(O)COCc2ccc(Cl)cc2)CC1 (configuration not stated),73*,i,0,12,16,40
CCOC(=O)c1ccc(NC(=O)/C=C/c2cccs2)cc1,53*,i,0,12,-13,32
CCN(CC)C(=O)c1cc(-c2ccc(Br)cc2)on1,58*,i,0,0,-12,25
COc1ccc(N2CC(C(=O)Nc3ccccc3N3CCCC3)CC2=O)c(OC)c1 (configuration not stated),-6,.,.,.,.,-4
Cc1ccc(COc2ccc(Br)cc2/C=N/O)cc1,94*,i,0,2,-10,74
CC(C)c1ccc(/C=C/C(=O)n2nnc3ccccc32)cc1,83*,.,0,.,-4,47
